Compound activity (PubChem)
Compounds with a hit are over-represented: about 6.4% of the library has one in this group of screens.
Lung fibro prol – blocks proliferation of human lung fibroblasts; actives 1.1% (n = 85,000); LL 47 human lung fibroblast viability, ATP luminescence; stronger effect = lower value; viability, % at 10 µM;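 active = viability at or below 50% in the single dose screen; inactive = viability above 50%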;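 also: compound exposure lasted 72 h before the ATP readout; 100% = median luminescence of untreated cell-only wells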
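Times – overnight cell rest, 72 h compound treatment at 37 °C · Test system – human lung fibroblast line LL 47, low passage · Amount – 1,150 cells in each well · Controls – cell-only wells, no compound · Doses – 0.1% DMSO in all compound wells · Measured by – CellTiter-Glo luminescence · Buffer or medium – IMEM plus 15% FBS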
HUVEC inhibit – inhibitors of human endothelial cell proliferation | HUVEC proliferation, CellTiter-Glo luminescence, 72 h; stronger effect = lower value | viability, % at 10 µM (by protocol) | actives 1.1% (n = 86,000);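 active = viability at or below 30%; inactive = viability above 30%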;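 also: 100% = median luminescence of DMSO-only cell control wells on each plate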
H69AR growth 86K – blocks growth of human H69AR lung tumor cells. H69AR lung tumor viability, ATP luminescence, 72 h; stronger effect = lower value. viability, % at 10 µM. actives 6% (n = 85,000). AID 598;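 active = viability at or below 40%; inactive = viability above 40%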;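 also: multidrug resistant small cell line overexpressing MRP-1 efflux transporter; 100% = mean luminescence of untreated control wells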
Jurkat tox 60K – cytotoxic compounds reducing Jurkat cell viability | Jurkat E6.1 viability, ATP luminescence, 48 h | inhibition, % at 4 µM | actives 1.2% (n = 56,000);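 active = inhibition above the mean inhibition of all tested compounds plus 3 SD, cut at about 28% in these data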
tolC growth inh – blocks growth of E. coli BW25113 tolC mutant; actives 2.2% (n = 65,000); OD615; growth inhibition, % at 10 µM (by protocol);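 active = growth inhibition at or above a cutoff equal to the mean over every tested compound plus 3 SD, cut at about 60% in these data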;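 also: growth measured after 20 h incubation at 37 °C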
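Doses: one dose of 10 µM final / Material: E. coli BW25113 ΔtolC::kan, tolC deletion mutant strain / Buffer or medium: LB with kanamycin 50 µg/mL / Evaluation: percent growth inhibition / Detection: optical density read at 615 nm / Incubation: 37 °C, 20 h exposure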
E coli WT exp – E. coli BW25113 growth inhibition, expanded screen; OD600 absorbance; growth inhibition, % at 100 µM; actives 0.15% (n = 98,000);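 active = growth inhibition above about 50% at one test dose, limit read from the data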;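 also: growth measured after 20 h incubation at 37 °C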
* marks the source's active call; other numbers are inactive results; / = not tested or not shown.

SMILES	Lung fibro prol	HUVEC inhibit	H69AR growth 86K	Jurkat tox 60K	tolC growth inh	E coli WT exp
Cc1c(C(=O)N2CCN(S(C)(=O)=O)CC2)oc2ccccc12	97	100	96	3	2	7
Cn1c(NCC(O)c2ccccc2)nc2c1c(=O)n(Cc1ccc(Cl)c(Cl)c1)c(=O)n2C (stereo not drawn)	90	48	13*	/	9	/
Cn1c(=O)c2c(nc(NCc3ccc4c(c3)OCO4)n2Cc2ccccc2Cl)n(C)c1=O	89	65	38*	/	8	-1
CCOC(=O)N1CCN(C(=O)COc2ccc(S(=O)(=O)Nc3ccc(OCC)cc3)cc2)CC1	95	101	82	12	68*	0
CC(C)COC(=O)c1ccc2c(c1O)C(=O)c1ccccc1C2=O	75	10*	45	/	/	-4
COc1ccc(CC(=O)Nc2cccc(-c3nnc(-c4ccc(C)cc4)o3)c2)cc1OC	/	/	/	7	21	-3
COC(=O)c1sc(N)c(C(=O)OC)c1COC(=O)c1c(C)noc1C	54	67	19*	94*	13	0
COCCN(CCOC)S(=O)(=O)c1ccc(C(=O)Nc2nnc(C3CC3)o2)cc1	93	90	87	1	-9	-1
O=C(NCC(c1cccs1)N1CCOCC1)c1ccc(Br)o1 (stereo not drawn)	64	85	23*	/	/	1
CCCC(=O)N1c2ccccc2C(=C2SC(C(=O)OC)=C(C(=O)OC)S2)C(=S)C1(C)C	86	69	24*	/	/	/
CCOC(=O)c1sc(Nc2nc3c(OC)cccc3s2)nc1C	/	/	/	2	-13	-1
COc1ccc(CNc2nc3c(c(=O)n(Cc4ccc(F)cc4)c(=O)n3C)n2C)cc1	98	95	77	0	71*	10
Cc1c(N2C(=O)CS/C2=N\N=C\c2ccc(Br)cc2)c(=O)n(-c2ccccc2)n1C	/	/	/	/	/	-4
Cc1nc2ccc(NS(=O)(=O)c3ccc(C)c(C)c3)cc2s1	/	/	/	/	/	1
O=C(CSc1nnc(Cc2cccs2)n1-c1ccccc1)NCc1ccc2c(c1)OCO2	/	103	97	-6	21	-7
Cc1c(Br)c([N+](=O)[O-])nn1CC(=O)NCc1cccnc1	102	93	93	/	/	3
COCCCn1c(SCC(=O)Nc2ccc(NC(=O)c3ccco3)c(OC)c2)nc2ccccc2c1=O	93	97	32*	/	/	/
COC(=O)c1ccc(N(C(=O)CNC(=O)c2ccco2)C(C(=O)NC2CCCC2)c2ccco2)cc1 (stereo not drawn)	90	97	95	/	/	/
CCOc1ccc(-c2[nH]ncc2Oc2cccc(OC)c2)c(O)c1	93	69	18*	6	99*	15
Cc1cc(S(=O)(=O)N2CCCCCC2)c(Cl)cc1Cl	97	111	80	/	/	3
O=S(=O)(c1cccc2nsnc12)N1CCc2ccccc21	100	101	93	3	13	4
COc1ccccc1CN(Cc1cc2cc(C)ccc2[nH]c1=O)Cc1nnnn1Cc1ccco1	89	91	38*	8	21	-16
Cc1ccccc1OCCCCc1c(C)n[nH]c1C	94	83	90	6	100*	9
COc1ccc(C2C(=O)N(CCc3ccccc3)CC(=O)N2C2CCCC2)cc1 (stereo not drawn)	87	89	35*	/	-6	10
Cn1c(NCc2ccccc2)nc2c1c(=O)n(Cc1ccccc1)c(=O)n2C	85	86	81	/	9	6
SMILES	Lung fibro prol	HUVEC inhibit	H69AR growth 86K	Jurkat tox 60K	tolC growth inh	E coli WT exp
COCCNc1cc(C)nc2c3c(C)cc(C)nc3nn12	108	106	64	-7	-5	3
Cc1cc(OCc2nc(-c3ccc(NC(=O)c4cccnc4)cc3)no2)ccc1Cl	/	/	/	/	/	-1
O=C(NCC1(c2ccccc2)CCCC1)c1cccc(Br)c1	/	/	/	/	/	-5
O=C(Nc1ccc2nccnc2c1)c1cnccn1	109	100	96	/	-12	0
C=CCNC(=O)c1cccc(C(F)(F)F)c1	/	/	/	/	/	2
CCCCCn1nc(C)c(/C=N\NC(=O)c2cc(C)oc2C)c1C	94	83	81	/	/	/
O=C(COc1nc2ccccc2nc1N1CCOCC1)N1CCc2ccccc21	40*	76	36*	-2	-6	-8
Cc1nn(-c2ccccc2)c(C)c1C(=O)OCC(=O)NC12CC3CC(CC(C3)C1)C2	99	91	29*	/	/	-7
Cc1cc(OCC(F)(F)C(F)(F)C(F)(F)C(F)F)nc(N)n1	100	101	94	/	/	10
CCOc1ccc(NC(=O)CN2CCN(CC(=O)Nc3ccc(F)cc3)CC2)cc1	89	98	30*	2	1	15
CCC(C)(C)n1nnnc1CN(Cc1ccco1)Cc1cc2cc3c(cc2[nH]c1=O)OCO3	93	90	71	2	14	-2
